Measurements: ChEMBL document CHEMBL1240483, “Novel N-phenyl dichloroacetamide derivatives as anticancer reagents: design, synthesis and biological evaluation” (Eur J Med Chem, 2010)

Columns and labels:
KB = experiment: Anticancer activity against human KB cells after 72 hrs by MTT assay; type: functional, cell-based
Procedure, shortened: (§1)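 Cells seeded at 3000/well and grown 24 h: A549 in F12-K, BGC-823, KB and BEL-7402 in RPMI 1640, all with 10% FBS at 37 °C in 5% CO2. Drug added at 10 concentrations from 4×10^-4 to 1×10^-7 M and incubated 72 h. MTT added for 4 h at 37 °C, then SDS/isobutanol/HCl lysis overnight. A570 read. IC50 from three independent tests.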

BGC-823 = experiment: Anticancer activity against human BGC823 cells after 72 hrs by MTT assay; type: functional, cell-based; conditions: BGC-823, 72 h; procedure, shortened: as §1
Bel-7402 = experiment: Anticancer activity against human Bel7402 cells after 72 hrs by MTT assay; type: functional, cell-based; conditions: Bel-7402, 72 h; procedure, shortened: as §1
A549 [1] = experiment: Anticancer activity against human A549 cells after 72 hrs by MTT assay; type: functional, cell-based; conditions: A549, 72 h; procedure, shortened: as §1
[2] = Toxicity in intragastrically administered Kunming mouse after 14 days; type: organism-based; conditions: in vivo, po
A549 [3] = experiment: Induction of apoptosis in human A549 cells assessed as early apoptotic cells at 10 uM after 48 hrs by annexin-V/propidium iodide based FACS analysis; type: functional
Procedure, shortened: (§2)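 A549 cells (F12-K, 10% FBS, 37 °C, 5% CO2) treated at 0, 10, 15 or 30 μM for 24 or 48 h, then trypsinized and resuspended in PBS. Stained with Annexin V-FITC/PI kit and analysed by flow cytometry. Early apoptotic cells counted in the Q4 quadrant.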

A549 [4] = experiment: Induction of apoptosis in human A549 cells assessed as early apoptotic cells at 15 uM after 24 hrs by annexin-V/propidium iodide based FACS analysis; type: functional; procedure, shortened: as §2
A549 [5] = experiment: Induction of apoptosis in human A549 cells assessed as early apoptotic cells at 15 uM after 48 hrs by annexin-V/propidium iodide based FACS analysis; type: functional; procedure, shortened: as §2
A549 [6] = experiment: Induction of apoptosis in human A549 cells assessed as late apoptotic cells at 30 uM after 48 hrs by annexin-V/propidium iodide based FACS analysis; type: functional
Procedure, shortened: (§3)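 A549 cells grown in F12-K with 10% FBS at 37 °C under 5% CO2. Exposed for 24 or 48 h to 0, 10, 15 or 30 μM, then trypsinized, pelleted and stained with Annexin V-FITC/PI for flow cytometry. Late apoptotic cells taken as the Q2 quadrant.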

A549 [7] = experiment: Induction of apoptosis in human A549 cells assessed as early apoptotic cells at 10 uM after 24 hrs by annexin-V/propidium iodide based FACS analysis; type: functional; procedure, shortened: as §2
A549 [8] = experiment: Induction of apoptosis in human A549 cells assessed as late apoptotic cells at 10 uM after 24 hrs by annexin-V/propidium iodide based FACS analysis; type: functional; procedure, shortened: as §3
A549 [9] = experiment: Induction of apoptosis in human A549 cells assessed as late apoptotic cells at 30 uM after 24 hrs by annexin-V/propidium iodide based FACS analysis; type: functional; procedure, shortened: as §3
A549 [10] = experiment: Induction of apoptosis in human A549 cells assessed as late apoptotic cells at 10 uM after 48 hrs by annexin-V/propidium iodide based FACS analysis; type: functional; procedure, shortened: as §3
A549 [11] = experiment: Induction of apoptosis in human A549 cells assessed as early apoptotic cells at 30 uM after 48 hrs by annexin-V/propidium iodide based FACS analysis; type: functional; procedure, shortened: as §2
A549 [12] = experiment: Induction of apoptosis in human A549 cells assessed as early apoptotic cells at 30 uM after 24 hrs by annexin-V/propidium iodide based FACS analysis; type: functional; procedure, shortened: as §2
A549 [13] = experiment: Induction of apoptosis in human A549 cells assessed as late apoptotic cells at 15 uM after 24 hrs by annexin-V/propidium iodide based FACS analysis; type: functional; procedure, shortened: as §3
A549 [14] = experiment: Induction of apoptosis in human A549 cells assessed as late apoptotic cells at 15 uM after 48 hrs by annexin-V/propidium iodide based FACS analysis; type: functional; procedure, shortened: as §3

Compound	IC50 (KB) [µM]	IC50 (BGC-823) [µM]	IC50 (Bel-7402) [µM]	IC50 (A549 [1]) [µM]	other results
O=C(Nc1ccccc1Cl)C(Cl)Cl				50.1	
O=C(Nc1ccccc1F)C(Cl)Cl				87.5	
O=C(Nc1cccc(Cl)c1)C(Cl)Cl			44.5	14.8	LD50 at 336 h [2]: 4550 mg/kg
COc1ccc(NC(=O)C(Cl)Cl)cc1	278		192	80.9	
O=C([O-])C(Cl)Cl.[Na+] [SODIUM DICHLOROACETATE]	1420	1050	860	1010	
O=C(Nc1cccc(Cl)c1Cl)C(Cl)Cl	217		180		
O=C(Nc1ccccc1NC(=O)C(Cl)Cl)C(Cl)Cl				131	
O=C(Nc1cccc(I)c1)C(Cl)Cl	5.25	58.8	5.39	4.76	Activity (A549 [3]): 7.8%; Activity (A549 [4]): 9.2%; LD50 at 336 h [2]: 1120 mg/kg; Activity (A549 [5]): 8.7%; Activity (A549 [6]): 35.6%; Activity (A549 [7]): 10.8%; Activity (A549 [8]): 8.6%; Activity (A549 [9]): 20.3%; Activity (A549 [10]): 17.6%; Activity (A549 [11]): 10.6%; Activity (A549 [12]): 15.2%; Activity (A549 [13]): 19.3%; Activity (A549 [14]): 22.6%
O=C(Nc1ccc(F)cc1)C(Cl)Cl				68.4	
Cc1ccc(NC(=O)C(Cl)Cl)cc1				48.9	
O=C(Nc1ccccc1)C(Cl)Cl				130	
O=C(Nc1ccccc1[N+](=O)[O-])C(Cl)Cl	253		194	198	
N#Cc1cccc(NC(=O)C(Cl)Cl)c1	60.9		48.4	66.5	

More lines, main results first:

IC50 (KB) [µM]	IC50 (BGC-823) [µM]	IC50 (Bel-7402) [µM]	IC50 (A549 [1]) [µM]	Compound	other results
60.6	190	29.5	34.4	O=C(Nc1ccc([N+](=O)[O-])cc1)C(Cl)Cl	
60.8		49.6	20.4	O=C(Nc1ccc(Cl)cc1)C(Cl)Cl	
20.6	64	9.01	6.53	O=C(Nc1cccc(S(=O)(=O)C(F)(F)F)c1)C(Cl)Cl	
7.05	177	7.37	5.09	O=C(Nc1ccc(Cl)c(Cl)c1)C(Cl)Cl	
66.2	222	11.9	12.5	O=C(Nc1ccc(I)cc1)C(Cl)Cl	
57.7	179	54.8	25.8	COc1cccc(NC(=O)C(Cl)Cl)c1	
8.86	143	5.97	12.2	O=C(Nc1cccc(C(F)(F)F)c1)C(Cl)Cl	
21.7		9.77	13.7	O=C(Nc1ccc(Br)cc1)C(Cl)Cl	
7.41	142	10.3	15.1	O=C(Nc1cccc(OC(F)(F)F)c1)C(Cl)Cl	
44.7	123	15.7	18	O=C(Nc1cccc([N+](=O)[O-])c1)C(Cl)Cl	
4.84	123	6.54	14.1	O=C(Nc1cccc(SC(F)(F)F)c1)C(Cl)Cl	
9.71	146	72.8	8.5	O=C(Nc1ccc(S(=O)(=O)C(F)(F)F)cc1)C(Cl)Cl	
			41.1	Cc1cccc(NC(=O)C(Cl)Cl)c1	
24	198	15.9	5.89	O=C(Nc1cccc(S(=O)(=O)c2cccc(NC(=O)C(Cl)Cl)c2)c1)C(Cl)Cl	
2.08	203	3.61	10.6	O=C(Nc1ccc(SC(F)(F)F)cc1)C(Cl)Cl	
11.5		18.2	12.4	O=C(Nc1cc(Cl)ccc1Cl)C(Cl)Cl	
67.9		38.2	37	O=C(Nc1ccccc1Br)C(Cl)Cl	
6.26	172	4.74	11.2	C#Cc1cccc(NC(=O)C(Cl)Cl)c1	
4.53	60.1	4.65	4.4	O=C(Nc1cc(Cl)cc(Cl)c1)C(Cl)Cl	
8.18	95.3	7.72	7.8	O=C(Nc1cccc(Br)c1)C(Cl)Cl	
